ChEMBL document CHEMBL1142936, “Library synthesis and screening: 2,4-diphenylthiazoles and 2,4-diphenyloxazoles as potential novel prion disease therapeutics” (2007)

Experiments:
[1] = target: Major prion protein (Homo sapiens) (UniProt P04156); assay: Binding affinity at human PrPC at 40 uM by SPR assay
[2] = target: Major prion protein (Mus musculus) (UniProt P04925); assay: Binding affinity at mouse PrPC at 40 uM by SPR assay
[3] = Inhibition of PrPSc formation in mouse SMB cells at 2.5 uM after 5 days […] relative to control; format: functional; details: 120 h
Outline: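 Scrapie-infected SMB mouse cells seeded at 3 × 10⁴ per well, attached 24 h, then exposed 5 days to compound. DMSO stocks were 400× final, diluted 20-fold into Hank's salt solution, then 20-fold into medium. Lysates were dot-blotted at about 30-40 µg protein, guanidine thiocyanate treated, and probed with anti-PrP 6H4 with ECL detection. PrP^Sc was expressed relative to untreated control, as the mean of triplicates with standard deviation.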

Chain of Major prion protein (Mus musculus) (P04925 whole entry): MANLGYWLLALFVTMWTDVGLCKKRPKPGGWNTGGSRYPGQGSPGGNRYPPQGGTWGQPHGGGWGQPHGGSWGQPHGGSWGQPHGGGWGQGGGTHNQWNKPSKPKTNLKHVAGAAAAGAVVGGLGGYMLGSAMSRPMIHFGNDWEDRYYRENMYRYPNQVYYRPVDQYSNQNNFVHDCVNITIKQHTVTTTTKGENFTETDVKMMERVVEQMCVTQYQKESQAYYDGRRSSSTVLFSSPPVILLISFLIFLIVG

Structure (SMILES)	RUmax [1] [%]	RUmax [2] [%]	inhibition at 2.5 µM [3] [%]
O=C(Nc1sc(-c2ccccc2)nc1-c1ccccc1)c1nc2ccccc2s1	40.1	0	
O=C(Nc1sc(-c2ccccc2)nc1-c1ccccc1)c1ccccc1	0	0	
COc1ccc(C(=O)Nc2oc(-c3ccccc3)nc2-c2ccccc2)cc1	0	0	
O=C(Nc1oc(-c2ccccc2)nc1-c1ccccc1)c1cc2ccccc2o1	48.9	58	
O=C(Nc1oc(-c2ccccc2)nc1-c1ccccc1)C(F)(F)F	13.7	22	35.1
O=C(Nc1sc(-c2ccccc2)nc1-c1ccccc1)c1cccnc1	0	0	
O=C(Nc1sc(-c2ccccc2)nc1-c1ccccc1)c1ccco1	6.5	8.4	
CCCC(CCC)C(=O)Nc1sc(-c2ccccc2)nc1-c1ccccc1	0	0	
O=C(Nc1oc(-c2ccccc2)nc1-c1ccccc1)c1ccncc1	0	0	
Cc1ccc(C(=O)Nc2sc(-c3ccccc3)nc2-c2ccccc2)s1	19.8	0	
O=C(Nc1oc(-c2ccccc2)nc1-c1ccccc1)c1ccc([N+](=O)[O-])o1	0	0	
O=C(Nc1oc(-c2ccccc2)nc1-c1ccccc1)c1cccs1	27.5	37.4	
O=C(Nc1sc(-c2ccccc2)nc1-c1ccccc1)C1CC1	0	0	
O=C(Nc1oc(-c2ccccc2)nc1-c1ccccc1)c1ccno1	18.3	21.7	
O=C(Nc1oc(-c2ccccc2)nc1-c1ccccc1)C1CC1	0	0	
O=C(Nc1sc(-c2ccccc2)nc1-c1ccccc1)c1ccc(C(F)(F)F)cc1	0	0	
O=C(Nc1oc(-c2ccccc2)nc1-c1ccccc1)c1ccc(C(F)(F)F)cc1	0	0	
O=C(Nc1oc(-c2ccccc2)nc1-c1ccccc1)c1cccnc1	37.3	40	
O=C(Nc1sc(-c2ccccc2)nc1-c1ccccc1)c1cc2ccccc2s1	21.1	0	
O=C(Nc1oc(-c2ccccc2)nc1-c1ccccc1)c1ccc2ccccc2n1	0	0	
O=C(Nc1oc(-c2ccccc2)nc1-c1ccccc1)c1ccco1	3.8	0	
O=C(Nc1sc(-c2ccccc2)nc1-c1ccccc1)c1cccc(C(F)(F)F)c1	65	0	
O=C(Nc1sc(-c2ccccc2)nc1-c1ccccc1)c1ccncc1	5	8.5	
O=C(Nc1sc(-c2ccccc2)nc1-c1ccccc1)c1ccno1	0	0	
O=C(Nc1sc(-c2ccccc2)nc1-c1ccccc1)c1ccc([N+](=O)[O-])o1	0	0	
O=C(Nc1oc(-c2ccccc2)nc1-c1ccccc1)c1ccc(F)cc1	0	0	
O=C(Nc1sc(-c2ccccc2)nc1-c1ccccc1)c1ccccc1C(F)(F)F	0	0	
O=C(Nc1oc(-c2ccccc2)nc1-c1ccccc1)c1cc2ccccc2s1	48	59.6	
CC(C)(C)OC(=O)Nc1oc(-c2ccccc2)nc1-c1ccccc1	11.3	10.6	
O=C(Nc1sc(-c2ccccc2)nc1-c1ccccc1)C(F)(F)F	9.5	18.7	13.7
